Assay results collected from several papers.
Organism: Klebsiella pneumoniae
Read-out: microbial growth

SMILES	test	test system	setting	MIC
NC1CCCCc2c1[nH]c1cc(Cl)c(Cl)cc21 (stereo not drawn)	broth dilution	ATCC10031	–	2 µg/mL
CCCCCC/C=C\CCCCCCCCCc1cc(O)cc(O)c1	broth dilution	ATCC10031	–	> 64 µg/mL
O=C1CN(/N=C/c2ccc([N+](=O)[O-])o2)C(=O)N1	broth dilution	ATCC700603	–	320 µM
CN(C)[C@@H]1C(O)=C(C(N)=O)C(=O)[C@@]2(O)C(O)=C3C(=O)c4c(cc5ccc(-c6cccnc6)cc5c4O)C[C@H]3C[C@@H]12	broth dilution	ATCC13883	–	32 µg/mL
CCn1cc(C(=O)O)c(=O)c2cc(F)c(N3CCNCC3)cc21	broth dilution	ATCC43816	–	2 µM
CCCCCCC#Cc1cncc(-c2nnc(SCc3ccc(Cl)cc3)n2C2CC2)c1	–	–	–	≥ 20 µg/mL
NCCCNC1CCCCc2c1[nH]c1ccc(Br)cc21 (stereo not drawn)	broth dilution	ATCC10031	–	8 µg/mL
C[C@@H]1O[C@@H]1P(=O)(O)O	broth dilution	ATCC700603	–	80 µM
NC1CCc2c1[nH]c1ccc(Cl)c(Cl)c21 (stereo not drawn)	broth dilution	ATCC10031	–	8 µg/mL
CO[C@@H]1[C@@H](OC(N)=O)[C@@H](O)[C@H](Oc2ccc3c(O)c(NC(=O)c4ccc(O)c(CC=C(C)C)c4)c(=O)oc3c2C)OC1(C)C	broth dilution	ATCC700603	–	160 µM
O=C1NN=C(N=Cc2ccccc2O)C1=NNn1c(-c2ccccc2)nc2ccccc2c1=O	broth dilution	–	24 h	55.4 µM
CCCCCCC#Cc1cncc(-c2nnc(SCc3ccc([N+](=O)[O-])o3)n2C)c1	–	–	–	≥ 20 µg/mL
CC1(C)S[C@@H]2[C@H](NC(=O)COc3ccccc3)C(=O)N2[C@H]1C(=O)O	–	–	18 h, clinical isolate	> 128 µg/mL
CN(C)c1ccc(-c2ccc3cc4c(c(O)c3c2)C(=O)C2=C(O)[C@]3(O)C(=O)C(C(N)=O)=C(O)[C@@H](N(C)C)[C@@H]3C[C@@H]2C4)cc1	broth dilution	ATCC13883	–	32 µg/mL
O=C1NN=C(N=Cc2ccc(O)c(O)c2)C1=NNn1c(-c2ccccc2)nc2ccccc2c1=O	broth dilution	–	24 h	53.5 µM
C[C@H]1COc2c(N3CCN(C)CC3)c(F)cc3c(=O)c(C(=O)O)cn1c23	broth dilution	ATCC700603	–	0.16 µM
Cc1c(CN(C)C(=O)/C=C/c2cnc3c(c2)CCC(=O)N3)oc2ccccc12	broth dilution	–	–	> 32 µg/mL
CO/N=C(\C(=O)N[C@@H]1C(=O)N2C(C(=O)[O-])=C(C[N+]3(C)CCCC3)CS[C@H]12)c1csc(N)n1	broth dilution	ATCC700603	–	1.3 µM
CN[C@@H]1[C@@H](O)[C@@H](O[C@@H]2[C@@H](O)[C@H](O[C@H]3OC(CNCCO)=CC[C@H]3N)[C@@H](N)C[C@H]2NC(=O)[C@@H](O)CCN)OC[C@]1(C)O	–	–	–	0.25 to 0.5 µg/mL
CN(C)[C@@H]1C(O)=C(C(N)=O)C(=O)[C@@]2(O)C(O)=C3C(=O)c4c(cc5ccc(CN6CCCCC6)cc5c4O)C[C@H]3C[C@@H]12	broth dilution	ATCC13883	–	4 µg/mL

SMILES	test	test system	setting	MIC
O=C(Nc1ccc([N+](=O)[O-])cc1F)c1ccccc1O	broth dilution	BAA1705	–	> 64 µg/mL
O=C(O)c1cn(C2CC2)c2cc(N3CCNCC3)c(F)cc2c1=O	–	DSM30104	–	≤ 0.03 µg/mL
CC(C)(O/N=C(\C(=O)N[C@@H]1C(=O)N2C(C(=O)[O-])=C(C[n+]3ccccc3)CS[C@H]12)c1csc(N)n1)C(=O)O	broth dilution	ATCC10031	18 h	2 µg/mL
CC1=NN(CNC(=O)c2ccccc2)C(=O)C1=NNn1c(-c2ccccc2)nc2ccccc2c1=O	broth dilution	–	24 h	51.9 µM
CNC(=O)c1cc(Oc2ccc(NC(=O)Nc3ccc(Cl)c(C(F)(F)F)c3)cc2)ccn1	–	DSM30104	–	> 100 µM
C/C(=C\c1ccc(C#N)cc1)C(=O)Nc1ccc(C(=O)N[C@@H](CC(N)=O)C(=O)Nc2ccc(C(=O)Nc3ccc(C(=O)Nc4ccc(C(=O)O)cc4)c(O)c3OC(C)C)cc2)cc1	–	DSM30104	–	> 64 µg/mL
NCC[C@H](O)C(=O)N[C@@H]1C[C@H](N)[C@@H](O[C@H]2O[C@H](CN)[C@@H](O)[C@H](O)[C@H]2O)[C@H](O)[C@H]1O[C@H]1O[C@H](CO)[C@@H](O)[C@H](N)[C@H]1O	–	–	–	1 µg/mL
CC1(C)S[C@@H]2[C@H](/N=C/N3CCCCCC3)C(=O)N2[C@H]1C(=O)O	broth dilution	ATCC700603	–	2.5 µM
CN(C)[C@@H]1C(O)=C(C(N)=O)C(=O)[C@@]2(O)C(O)=C3C(=O)c4c(cc5ccc(-c6ccccc6)cc5c4O)C[C@H]3C[C@@H]12	broth dilution	ATCC13883	–	32 µg/mL
O=C(O)c1cn(C2CC2)c2cc(N3CCNCC3)c(F)cc2c1=O	broth dilution	–	24 h	0.57 µM
O=[N+]([O-])c1ccc(/C=N/Nc2nc(Nc3ccccc3)nc(N3CCOCC3)n2)o1	–	–	–	> 120 µM
Cc1c(CN(C)C(=O)/C=C/c2cnc3c(c2)CC(CCN)C(=O)N3)oc2ccccc12.Cl (stereo not drawn)	broth dilution	BAA1705	–	16 µg/mL
O=C1NN=C(N=Cc2ccccc2)C1=NNn1c(-c2ccccc2)nc2ccccc2c1=O	broth dilution	–	24 h	114 µM
Cn1c(SCc2ccc(Cl)cc2)nnc1-c1cncc(C#Cc2ccccc2)c1	–	–	–	≥ 20 µg/mL
CN(Cc1ccc2cc3c(c(O)c2c1)C(=O)C1=C(O)[C@]2(O)C(=O)C(C(N)=O)=C(O)[C@@H](N(C)C)[C@@H]2C[C@@H]1C3)c1ccccc1	broth dilution	ATCC13883	–	32 µg/mL
CC[C@H]1OC(=O)[C@H](C)C(=O)[C@H](C)[C@@H](O[C@@H]2O[C@H](C)C[C@H](N(C)C)[C@H]2O)[C@](C)(OC)C[C@@H](C)C(=O)[C@H](C)[C@H]2N(CCCCn3cnc(-c4cccnc4)c3)C(=O)O[C@]12C	broth dilution	ATCC700603	–	40 µM
CCCCCCC#Cc1cncc(-c2nnc(SCc3ccc(C#N)cc3)n2C)c1	–	–	–	≥ 20 µg/mL
CC(=O)O[C@H]1C[C@@]2(C)[C@@H](C[C@@H](O)[C@H]3[C@@]4(C)CC[C@@H](O)[C@@H](C)[C@@H]4CC[C@@]32C)/C1=C(\CCC=C(C)C)C(=O)O	broth dilution	ATCC700603	–	640 µM
CC1=NN(CNc2ccccc2[N+](=O)[O-])C(=O)C1=NNn1c(-c2ccccc2)nc2ccccc2c1=O	broth dilution	–	24 h	50.4 µM
